We go through 25 compounds from ChEMBL document CHEMBL5625181, “Exploring the 1,3-benzoxazine chemotype for cannabinoid receptor 2 as a promising anti-cancer therapeutic” (Eur J Med Chem, 2023).

For assay [1], the target named is T1, Cannabinoid receptor 2 (Homo sapiens, UniProt P34972). Description: Displacement of [3H]CP55,940 from human CB2 receptor expressed in CHO cells membrane assessed as residual activity at 0.1 uM by scintillation counting analysis relative to control. It is filed as cell membranes. Summed up: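 Membranes (2.5 µg) from CHO cells stably expressing human CB2, in 50 mM Tris-HCl, 5 mM MgCl2, 1 mM CaCl2, 2 mg/mL BSA, pH 7.4. Incubated 30 min at 37 °C with 0.8 nM [3H]CP55,940 and 0.1 µM compound (final). Nonspecific binding with 1 µM unlabelled CP55,940. Filtered on PEI-soaked GF/B filters, scintillation counted. Quintuplicate, ≥3 experiments.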
(In general: In a radioligand displacement assay an active substance lowers the binding of a labelled ligand.)

The target of assay [2] is Cannabinoid receptor 1 (Homo sapiens, UniProt P21554). Description: Agonist activity at human recombinant Cannabinoid receptor 1 by GTPgammaS binding assay. It is filed as functional. The note with it: read-out: pEC50 (converted). Summed up:
(§1)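 [35S]GTPγS filtration assay. Membranes (5 µg CB2 or 10 µg/well CB1), permeabilized with equal mass of saponin, preincubated 20 min at room temperature with compound (0-100 μM) in 20 mM HEPES, 100 mM NaCl, 10 mM MgCl2, 10 µM GDP, pH 7.4. Then 0.3 nM [35S]GTPγS for 30 min at 37 °C. Quintuplicate, ≥3 experiments. pEC50 from non-linear fit.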
A general note: Binding of GTPγS marks nucleotide exchange on a G protein.

In assay [3] the target is T1, Cannabinoid receptor 2. As to the kind of experiment: Agonist activity at human recombinant Cannabinoid receptor 2 by GTPgammaS binding assay. Type of assay: functional. The note with it: for EC50: read-out: pEC50 (converted). Summed up:
as §1

Assay [4] has as its system BT-549. Description: Antiproliferative activity against human BT-549 cells transfected with CNR2 siRNA assessed as inhibition of cell proliferation at 0.1 uM incubated after 24 hrs by MTT assay. Type of assay: functional, cell-based. Summed up:
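BT549 transfected with 50 nM CNR2 siRNA or scramble oligo (Lipofectamine RNAiMAX). After 24 h, treated for a further 24 h. Viability by MTT: 1 mg/mL final for 3 h at 37 °C, formazan dissolved in DMSO, absorbance read at 590 nm.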
(Formazan colour is commonly taken as a measure of viable cells.)

The target of assay [5] is T1, Cannabinoid receptor 2. Description: Agonist activity at human recombinant Cannabinoid receptor 2 assessed as stimulation of GTPgammaS binding at 1 uM by GTPgammaS binding assay relative to control. It is filed as functional. Summed up:
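CB2 membranes (ChemiSCREEN) at 5 µg, permeabilised with an equal mass of saponin. Pre-incubated with ligand for 20 min at RT in 20 mM HEPES, 100 mM NaCl, 10 mM MgCl2, pH 7.4, with 10 µM GDP. Then 0.3 nM [35S]GTPγS for 30 min at 37 °C. Stopped with ice-cold phosphate buffer, filtered on PEI-soaked GF/B, scintillation counted. Quintuplicates, ≥3 experiments.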

In assay [6] the test system is BT-549. As to the kind of experiment: Antiproliferative activity against human BT-549 cells assessed as decrease in cell proliferation at 0.1 uM by MTT assay. Type of assay: functional, cell-based. Summed up: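 BT549 in RPMI-1640 with 10% FBS and insulin, seeded at 1.5 x 10^4/well overnight. Sub-confluent cells treated at 37 °C. MTT added at 1 mg/mL final for 3 h at 37 °C in the dark, formazan dissolved in DMSO, absorbance read at 590 nm. Expressed as % of vehicle.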

Assay [7] deals with BT-549. Description: Inhibition of colony formation in human BT-549 cells assessed as decrease in number of colonies at 0.1 uM incubated for 14 days by inverted phase contrast microscope relative to control. The note with it: time 14.0 day. It is filed as functional, cell-based. Summed up: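 BT549 seeded at 1 x 10^3 cells/well and grown at 37 °C for at least 14 days with vehicle or compound. Colonies fixed and stained with 6% glutaraldehyde/0.5% crystal violet for 30 min, then counted by inverted phase-contrast microscopy (10x). Expressed as % of vehicle. Three independent experiments, each at least in triplicate.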

Structures are written as SMILES. The source made the active and inactive calls. The rule behind the calls is not given here. Bounds are passed on as bounds.

T1 sequence (P34972 whole entry): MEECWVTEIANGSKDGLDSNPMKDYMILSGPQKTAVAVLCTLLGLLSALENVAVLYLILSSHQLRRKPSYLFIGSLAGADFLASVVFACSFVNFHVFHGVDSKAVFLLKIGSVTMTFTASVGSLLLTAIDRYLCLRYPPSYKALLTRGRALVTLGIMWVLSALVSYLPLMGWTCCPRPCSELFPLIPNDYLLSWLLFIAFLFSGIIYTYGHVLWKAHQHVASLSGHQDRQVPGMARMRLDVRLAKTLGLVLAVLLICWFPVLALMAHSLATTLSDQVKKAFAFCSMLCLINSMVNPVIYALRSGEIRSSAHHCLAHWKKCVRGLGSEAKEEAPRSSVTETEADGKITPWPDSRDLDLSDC
Sequence of Cannabinoid receptor 1 (P21554 whole entry): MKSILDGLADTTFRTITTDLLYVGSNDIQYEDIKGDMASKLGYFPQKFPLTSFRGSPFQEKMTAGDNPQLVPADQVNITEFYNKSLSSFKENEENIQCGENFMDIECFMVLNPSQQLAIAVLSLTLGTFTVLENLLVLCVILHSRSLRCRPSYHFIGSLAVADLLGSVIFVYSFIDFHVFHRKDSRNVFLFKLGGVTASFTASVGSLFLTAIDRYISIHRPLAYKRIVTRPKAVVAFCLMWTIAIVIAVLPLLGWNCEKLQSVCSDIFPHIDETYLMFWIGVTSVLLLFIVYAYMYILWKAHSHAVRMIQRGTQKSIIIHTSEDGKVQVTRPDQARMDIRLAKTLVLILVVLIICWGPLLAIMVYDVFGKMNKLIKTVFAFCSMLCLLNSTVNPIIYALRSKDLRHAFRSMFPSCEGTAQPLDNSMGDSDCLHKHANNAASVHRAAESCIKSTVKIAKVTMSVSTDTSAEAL

As to `O=C1c2ccc(OS(=O)(=O)c3ccc(-c4ccc(Cl)cc4)cc3)cc2OC2(CCCCC2)N1Cc1ccccc1`, the Activity in assay [1] is under 80%.
On the same count and under the same terms, the same measure for `CN(C)C(=O)CN1C(=O)c2ccc(OS(=O)(=O)c3ccc(Br)cc3)cc2OC1(C)C`: under 80%.
Consider `COc1cccc(S(=O)(=O)Oc2ccc3c(c2)OC2(CCCCC2)N(Cc2ccccc2)C3=O)c1`, for which the EC50 in assay [2] was over 10000 nM; in assay [3], 417 nM. In addition, the Activity in assay [1] was under 80%.
With `CCCn1c(C)c(C(=O)c2cccc3ccccc23)c2ccccc21`, in assay [4], the result was inactive. In addition, the Activity in assay [5] was found to be 233%. For the same compound, the result in assay [6] was Active. Also, in assay [7], the inhibition entry is “Active”.
Turning to `CC1(C)NC(=O)c2ccc(OS(=O)(=O)c3cccc4ccccc34)cc2O1`, the Activity in assay [1] was under 80%.
For the compound `N#Cc1ccc(S(=O)(=O)Oc2ccc3c(c2)OC2(CCCCC2)N(Cc2ccccc2)C3=O)cc1`, the EC50 in assay [2] is over 10000 nM; in assay [3], 288 nM. Further, in assay [1], the Activity is under 80%.
Consider `Cn1ccc(S(=O)(=O)Oc2ccc3c(c2)OC2(CCCCC2)N(Cc2ccc(C#N)cc2)C3=O)n1`, for which the EC50 is over 10000 nM in assay [2] and 372 nM in assay [3]. Also, the Activity in assay [1] is under 80%.
In the case of `CC1(C)Oc2cc(OCc3ccc(OC(F)(F)F)cc3)ccc2C(=O)N1Cc1ccc(F)cc1`, the Activity in assay [1] is under 80%. Besides, the pEC50 entry in assay [3] is “inactive”.
In the case of `CN1C(=O)c2ccc(OS(=O)(=O)c3cccc4ccccc34)cc2OC1(C)C`, the EC50 in assay [2] was 7240 nM; in assay [3], 2950 nM. Moreover, the Activity in assay [1] is under 80%.
Regarding `COc1ccc(S(=O)(=O)Oc2ccc3c(c2)OC2(CCCCC2)N(Cc2ccccc2)C3=O)cc1`, the EC50 in assay [2] was over 10000 nM; in assay [3], 1480 nM. Also, the Activity in assay [1] is under 80%.
As to `CC(C)(C)C(=O)COc1ccc2c(c1)OC(C)(C)N(Cc1ccccc1)C2=O`, the Activity in assay [1] is under 80%. Moreover, the pEC50 entry in assay [3] was “inactive”.
With `O=C1NC2(CCCCC2)Oc2cc(OS(=O)(=O)c3ccccc3[N+](=O)[O-])ccc21`, the EC50 in assay [2] is over 10000 nM; in assay [3], 2140 nM. Further, the Activity in assay [1] is under 80%.
For the compound `O=C1c2ccc(OS(=O)(=O)Cc3ccccc3)cc2OC2(CCCCC2)N1Cc1ccccc1`, the EC50 was over 10000 nM in assay [2] and 759 nM in assay [3]. Moreover, in assay [1], the Activity was under 80%.
As to `O=C1c2ccc(OS(=O)(=O)c3ccc([N+](=O)[O-])cc3)cc2OC2(CCOCC2)N1Cc1ccccc1`, the Activity in assay [1] is under 80%.
Take `CN1C(=O)c2ccc(OS(=O)(=O)c3ccc(Oc4ccccc4)cc3)cc2OC1(C)C`: the Activity in assay [1] was under 80%.
`N#Cc1cccc(S(=O)(=O)Oc2ccc3c(c2)OC2(CCCCC2)N(Cc2ccccc2)C3=O)c1`: the EC50 was over 10000 nM in assay [2] and 355 nM in assay [3]. Moreover, the Activity in assay [1] was under 80%.
For `O=C1c2ccc(OS(=O)(=O)c3cccc([N+](=O)[O-])c3)cc2OC2(CCOCC2)N1Cc1ccccc1`, the EC50 in assay [2] was over 10000 nM; in assay [3], 204 nM. Further, the Activity in assay [1] was under 80%.
In the case of `Cc1ccc(S(=O)(=O)Oc2ccc3c(c2)OC(C)(C)N(Cc2ccc(F)cc2)C3=O)cc1`, the values for the EC50 in assay [2] and in assay [3] were over 10000 nM and 195 nM, respectively. In addition, the Activity in assay [1] was under 80%.
Consider `COc1cccc(S(=O)(=O)Oc2ccc3c(c2)OC2(CCCCC2)N(CCCCC#N)C3=O)c1`, for which the results for the EC50 in assay [2] and in assay [3] were over 10000 nM and 776 nM, respectively. Also, the Activity in assay [1] was under 80%.
As for `COc1cccc(COc2ccc3c(c2)OC(C)(C)N(Cc2ccc(F)cc2)C3=O)c1`, the Activity in assay [1] was under 80%. Besides, the pEC50 entry in assay [3] is “inactive”.
On to `COc1cccc(COc2ccc3c(c2)OC(C)(C)N(Cc2ccc(C(C)C)cc2)C3=O)c1`, for which the Activity in assay [1] is under 80%. In addition, the pEC50 result in assay [3] is “inactive”.
`COc1cccc(S(=O)(=O)Oc2ccc3c(c2)OC2(CCCCC2)N(Cc2ccc(C(C)C)cc2)C3=O)c1`: the Activity in assay [1] is under 80%.
With `N#Cc1ccc(CN2C(=O)c3ccc(OCc4ccc(OC(F)(F)F)cc4)cc3OC23CCCCC3)cc1`, the Activity in assay [1] was under 80%. The pEC50 entry in assay [3] is “inactive”.
On to `O=C1c2ccc(OS(=O)(=O)c3ccc4c(c3)OCCO4)cc2OC2(CCOCC2)N1Cc1ccccc1`, for which the Activity in assay [1] was under 80%.
For `Cn1cnc(S(=O)(=O)Oc2ccc3c(c2)OC2(CCCCC2)N(Cc2ccccc2)C3=O)c1`, the results for the EC50 in assay [2] and in assay [3] were over 10000 nM and 1000 nM, respectively. Also, the Activity in assay [1] was under 80%.
